From PMC3618282 (International journal of pharmaceutics, 2012)
One block for each molecule: values may come before it. Square brackets hold non-standard residues; d marks the D form. Peptide text beside a SMILES is read from it. Sar = CNCC(=O)O

What was measured:
[1] = test system: apical peptide transporters in MDCKII-wt cells; test: Apical [3H]Gly-Sar uptake; format: in vitro ADME, canine
Summary of the method: (§1)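 Cells under passage 6 were seeded at 7 × 10^4 cells/cm2 in 12-well plates and washed with DPBS pH 7.4. Apical [3H]Gly-Sar (0.5 μCi/mL in DPBS) with unlabeled Gly-Sar (5–250 μM) was incubated 15 min at 37 °C and 4 °C. Stop was ice-cold 200 mM KCl/2 mM HEPES. Lysis in 0.3 N NaOH/0.1% Triton X-100, scintillation counting, normalised to protein. Specific uptake is 37 °C minus 4 °C. Michaelis–Menten fit gave Km and Vmax; efficiency is Vmax/Km; n = 3.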

[2] = test system: apical peptide transporters in MDCKII-MDR1 cells; test: Apical [3H]Gly-Sar uptake; format: in vitro ADME, canine
Summary of the method: as §1

[3] = test system: apical peptide transporters; test: Apical [3H]Gly-Sar uptake; format: in vitro ADME, canine; conditions: dog, MDCKII-MDR1 cells (apical uptake), pH 7.4
Summary of the method: as §1

[4] = test system: apical peptide transporters in MDCKII-MRP2 cells; test: Apical [3H]Gly-Sar uptake; format: in vitro ADME, canine
Summary of the method: as §1

[5] = test system: apical peptide transporters; test: Apical [3H]Gly-Sar uptake; format: in vitro ADME, canine; conditions: dog, MDCKII-MRP2 cells (apical uptake), pH 7.4
Summary of the method: as §1

[6] = test system: apical peptide transporters in MDCKII-BCRP cells; test: Apical [3H]Gly-Sar uptake; format: in vitro ADME, canine
Summary of the method: as §1

[7] = test system: apical peptide transporters; test: Apical [3H]Gly-Sar uptake; format: in vitro ADME, canine; conditions: dog, MDCKII-BCRP cells (apical uptake), pH 7.4
Summary of the method: as §1

[8] = test system: basolateral peptide transporters in MDCKII-wt cells; test: Basolateral [3H]Gly-Sar uptake; format: in vitro ADME, canine
Summary of the method: (§2)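 Cells under passage 6 were seeded at 2 × 10^5 cells/cm2 on Transwell inserts (0.4 μm pore) and dosed from the basolateral side. [3H]Gly-Sar was given with unlabeled Gly-Sar (0–250 μM) at 4 °C and 37 °C. Specific uptake is 37 °C minus 4 °C, normalised to protein and fitted to Michaelis–Menten for Km and Vmax; n = 3.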

[9] = test system: basolateral peptide transporters in MDCKII-MDR1 cells; test: Basolateral [3H]Gly-Sar uptake; format: in vitro ADME, canine; conditions: basolateral uptake, MDCKII-MDR1
Summary of the method: as §2

[10] = test system: basolateral peptide transporters; test: Basolateral [3H]Gly-Sar uptake; format: in vitro ADME, canine; conditions: dog, MDCKII-MDR1 cells on Transwell inserts (basolateral uptake), pH 7.4
Summary of the method: as §2

[11] = test system: basolateral peptide transporters in MDCKII-MRP2 cells; test: Basolateral [3H]Gly-Sar uptake; format: in vitro ADME, canine; conditions: basolateral uptake, MDCKII-MRP2
Summary of the method: as §2

[12] = test system: basolateral peptide transporters; test: Basolateral [3H]Gly-Sar uptake; format: in vitro ADME, canine; conditions: dog, MDCKII-MRP2 cells on Transwell inserts (basolateral uptake), pH 7.4
Summary of the method: as §2

[13] = test system: basolateral peptide transporters in MDCKII-BCRP cells; test: Basolateral [3H]Gly-Sar uptake; format: in vitro ADME, canine; conditions: basolateral uptake, MDCKII-BCRP
Summary of the method: as §2

[14] = test system: basolateral peptide transporters; test: Basolateral [3H]Gly-Sar uptake; format: in vitro ADME, canine; conditions: dog, MDCKII-BCRP cells on Transwell inserts (basolateral uptake), pH 7.4
Summary of the method: as §2

[15] = Transporter-mediated transepithelial Gly-Sar transport; format: in vitro ADME, canine; conditions: dog, MDCK, MDCKII-wt
Summary of the method: (§3)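 Monolayers under passage 6 were grown on Transwell inserts (2 × 10^5 cells/cm2) and washed with DPBS pH 7.4. Apical 0.5 mL was at pH 4.0–7.4; basolateral 1.5 mL was held at pH 7.4. [3H]Gly-Sar was run AP→BL and BL→AP. Receiver samples were taken over 60 min and replaced with fresh DPBS. Transporter-mediated Papp is [3H]Gly-Sar minus [14C]mannitol passive transport; n = 4.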

[16] = as above; format: in vitro ADME, canine; conditions: dog; for Papp A→B at 60 min, 0.5 μCi/mL: MDCK-MDR1, AP–BL permeability; for Papp B→A at 60 min, 0.5 μCi/mL: MDCK-MDR1, BL–AP permeability
Summary of the method: as §3

[17] = as above; format: in vitro ADME, canine; conditions: dog
Summary of the method: as §3

[18] = as above; format: in vitro ADME, canine; conditions: dog, MDCKII-BCRP
Summary of the method: as §3

[19] = AP–BL [14C]Mannitol permeability; format: in vitro ADME, canine; conditions: dog, MDCK, pH 7.4
[20] = AP–BL [14C]Mannitol permeability; format: in vitro ADME, canine; conditions: dog, MDCK-MDR1, pH 7.4
[21] = test system: apical peptide transporters (PepT1 and PepT2) in MDCKII cell lines; test: Inhibition of apical [3H]Gly-Sar uptake by peptide transporter inhibitors; format: cell-based, canine; conditions: inhibitor 100 μM, pH 7.4, 37 °C, 15 min, all four MDCKII cell lines
[22] = AP–BL permeability, AP chamber pH 4.0, BL pH 7.4
[23] = AP–BL permeability, AP chamber pH 5.0, BL pH 7.4
[24] = AP–BL permeability, AP chamber pH 6.0, BL pH 7.4
[25] = BL–AP permeability, AP chamber pH 4.0, BL pH 7.4
[26] = BL–AP permeability, AP chamber pH 5.0, BL pH 7.4
[27] = BL–AP permeability, AP chamber pH 6.0, BL pH 7.4
[28] = pH 7.4, AP–BL permeability, AP chamber pH 7.4, BL pH 7.4
[29] = pH 7.4, BL–AP permeability, AP chamber pH 7.4, BL pH 7.4
[30] = MDCKII-MDR1, AP chamber pH 4.0, BL pH 7.4
[31] = MDCKII-MDR1, AP chamber pH 5.0, BL pH 7.4
[32] = MDCKII-MDR1, AP chamber pH 6.0, BL pH 7.4

- extracellular pH of maximal apical uptake ([1]; pH 4.0–7.4 tested, all MDCKII cell lines): 6.0
- uptake in MDCKII-wt cells in comparison with transfected cells ([1]; total apical uptake at 37 °C, pH 7.4): 3–5 fold
- Km at 15 min [3]: 29.1 ± 3.29 µM
- Km at 15 min [5]: 84.8 ± 18.6 µM
- Km at 15 min [7]: 60.7 ± 8.56 µM
- Km at 15 min [10]: 50.9 ± 7.86 µM
- Km at 15 min [12]: 64.6 ± 4.09 µM
- Km at 15 min [14]: 46.1 ± 2.26 µM
- Papp A→B at 60 min, 0.5 μCi/mL [15, 22]: 13.1 ± 1.4 ×10⁻⁶ cm/s
- Papp A→B at 60 min, 0.5 μCi/mL [15, 23]: 14.9 ± 2.8 ×10⁻⁶ cm/s
- Papp A→B at 60 min, 0.5 μCi/mL [15, 24]: 22.2 ± 1.9 ×10⁻⁶ cm/s
- Papp B→A at 60 min, 0.5 μCi/mL [15, 25]: 9.4 ± 0.4 ×10⁻⁶ cm/s
- Papp B→A at 60 min, 0.5 μCi/mL [15, 26]: 6.6 ± 0.6 ×10⁻⁶ cm/s
- Papp B→A at 60 min, 0.5 μCi/mL [15, 27]: 6 ± 1 ×10⁻⁶ cm/s
- Papp A→B at 60 min, 0.5 μCi/mL [15, 28]: 36.7 ± 0.2 ×10⁻⁶ cm/s
- Papp B→A at 60 min, 0.5 μCi/mL [15, 29]: 8 ± 0.9 ×10⁻⁶ cm/s
- Papp A→B at 60 min, 0.5 μCi/mL [16, 30]: 6 ± 0.4 ×10⁻⁶ cm/s
- Papp A→B at 60 min, 0.5 μCi/mL [16, 31]: 6.4 ± 0.5 ×10⁻⁶ cm/s
- Papp A→B at 60 min, 0.5 μCi/mL [16, 32]: 8 ± 0.4 ×10⁻⁶ cm/s
- Papp B→A at 60 min, 0.5 μCi/mL [16, 30]: 10.1 ± 1.3 ×10⁻⁶ cm/s
- Papp B→A at 60 min, 0.5 μCi/mL [16, 31]: 7.6 ± 0.8 ×10⁻⁶ cm/s
- Papp B→A at 60 min, 0.5 μCi/mL [16, 32]: 8.2 ± 0.5 ×10⁻⁶ cm/s
- Papp A→B at 60 min, 0.5 μCi/mL ([17]; AP–BL permeability, MDCKII-MRP2, AP chamber pH 4.0, BL pH 7.4): 8.6 ± 1.1 ×10⁻⁶ cm/s
- Papp A→B at 60 min, 0.5 μCi/mL ([17]; AP–BL permeability, MDCKII-MRP2, AP chamber pH 5.0, BL pH 7.4): 9.9 ± 0.8 ×10⁻⁶ cm/s
- Papp A→B at 60 min, 0.5 μCi/mL ([17]; AP–BL permeability, MDCKII-MRP2, AP chamber pH 6.0, BL pH 7.4): 10.6 ± 0.1 ×10⁻⁶ cm/s
- Papp B→A at 60 min, 0.5 μCi/mL ([17]; BL–AP permeability, MDCKII-MRP2, AP chamber pH 4.0, BL pH 7.4): 8.5 ± 0.6 ×10⁻⁶ cm/s
- Papp B→A at 60 min, 0.5 μCi/mL ([17]; BL–AP permeability, MDCKII-MRP2, AP chamber pH 5.0, BL pH 7.4): 6.3 ± 0.4 ×10⁻⁶ cm/s
- Papp B→A at 60 min, 0.5 μCi/mL ([17]; BL–AP permeability, MDCKII-MRP2, AP chamber pH 6.0, BL pH 7.4): 7.5 ± 0.5 ×10⁻⁶ cm/s
- Papp A→B at 60 min, 0.5 μCi/mL ([17]; pH 7.4, AP–BL permeability, MDCKII-MRP2, AP chamber pH 7.4, BL pH 7.4): 17.7 ± 1.4 ×10⁻⁶ cm/s
- Papp B→A at 60 min, 0.5 μCi/mL ([17]; pH 7.4, BL–AP permeability, MDCKII-MRP2, AP chamber pH 7.4, BL pH 7.4): 15.7 ± 0.6 ×10⁻⁶ cm/s
- Papp A→B at 60 min, 0.5 μCi/mL [18, 22]: 7.1 ± 0.3 ×10⁻⁶ cm/s
- Papp A→B at 60 min, 0.5 μCi/mL [18, 23]: 7.6 ± 1.2 ×10⁻⁶ cm/s
- Papp A→B at 60 min, 0.5 μCi/mL [18, 24]: 10.7 ± 0.7 ×10⁻⁶ cm/s
- Papp B→A at 60 min, 0.5 μCi/mL [18, 25]: 10.9 ± 0.7 ×10⁻⁶ cm/s
- Papp B→A at 60 min, 0.5 μCi/mL [18, 26]: 6.5 ± 0.7 ×10⁻⁶ cm/s
- Papp B→A at 60 min, 0.5 μCi/mL [18, 27]: 7.2 ± 0.9 ×10⁻⁶ cm/s
- Papp A→B at 60 min, 0.5 μCi/mL [18, 28]: 18.6 ± 1.9 ×10⁻⁶ cm/s
- Papp B→A at 60 min, 0.5 μCi/mL [18, 29]: 15.6 ± 0.1 ×10⁻⁶ cm/s
SMILES: CN(CC(=O)O)C(=O)CN [Gly-Sar, Glycylsarcosine] (H-Gly-[Sar]-OH)
- Km ([1]; apical uptake, MDCKII-wt): 59.7 ± 1.1 µM
- Vmax ([1]; apical uptake, MDCKII-wt): 10.76 ± 1.68 fmol/mg protein/min
- transport efficiency relative to that in wild-type cells ([2]; apical peptide transporters, MDCKII-MDR1 vs wild-type): around 25%
- Vmax ([2]; apical uptake, MDCKII-MDR1, low passage): 1.30 ± 0.36 fmol/mg protein/min
- Vmax relative to that in wild-type cells ([2]; apical uptake, hMDR1-transfected vs wild-type): about 12%
- transport efficiency relative to that in wild-type cells ([4]; apical peptide transporters, MDCKII-MRP2 vs wild-type): ~30%
- Vmax ([4]; apical uptake, MDCKII-MRP2, low passage): 4.62 ± 0.76 fmol/mg protein/min
- Vmax relative to that in wild-type cells ([4]; apical uptake, hMRP2-transfected vs wild-type): ~43%
- transport efficiency relative to that in wild-type cells ([6]; apical peptide transporters, MDCKII-BCRP vs wild-type): ~41%
- Vmax ([6]; apical uptake, MDCKII-BCRP, low passage): 4.50 ± 0.83 fmol/mg protein/min
- Vmax relative to that in wild-type cells ([6]; apical uptake, hBCRP-transfected vs wild-type): ~42%
- Km [8]: 13.7 ± 2.22 µM
- Vmax [8]: 4.45 ± 0.04 fmol/mg protein/min
- Vmax [9]: 8.52 ± 0.81 fmol/mg protein/min
- Vmax [11]: 8.03 ± 1.78 fmol/mg protein/min
- Vmax [13]: 13.07 ± 2.61 fmol/mg protein/min

- Papp A→B at 60 min, 0.125 µCi/mL [19]: 42.1 ± 0.5 ×10⁻⁶ cm/s
- Papp A→B at 60 min, 0.125 µCi/mL [20]: 18.4 ± 0.9 ×10⁻⁶ cm/s
SMILES: OC[C@@H](O)[C@@H](O)[C@H](O)[C@H](O)CO [[^14C]Mannitol, Mannitol]

SMILES: CCC(=O)O[C@@H](O[P@](=O)(CCCCc1ccccc1)CC(=O)N1C[C@H](C2CCCCC2)C[C@H]1C(=O)O)C(C)C [fosinopril, Fosinopril]
- effect on apical [3H]Gly-Sar uptake compared to control [21]: significantly reduced apical Gly-Sar uptake
